A value given as a limit tells only on which side of the number the result lay.

Among the data in ChEMBL document CHEMBL4406875, “Design, synthesis and biological evaluation of amino acids-oleanolic acid conjugates as influenza virus inhibitors” (Bioorg Med Chem, 2019) are IC50 values, retold here.

In assay [1] the test system is Influenza B virus. The assay can be described thus: Antiviral activity against oseltamivir resistant Victoria lineage of Influenza B virus (B/Brisbane/60/2008) BX-35 infected in MDCK cells assessed as inhibition of virus-induced cytopathic effect measured after 45 hrs by CellTiter-Glo luminescence assay. Type of assay: functional, organism-based. As to conditions: B/Brisbane/60/2008 BX-35, MDCK. In a few lines:
(§1)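 MDCK cells (5,000/well) were seeded one day before infection. Infection medium was high-glucose DMEM with 1% FBS and trypsin (1 μg/mL). Compounds were added at various concentrations and cells infected at MOI 0.1. After 45 h, viability was read by CellTiter-Glo luminescence. IC50 was taken from dose-response curves, as the mean of duplicate samples from three independent experiments.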
A general note: Protection from cytopathic effect is a common read-out in antiviral testing.

For assay [2], the system named is Influenza B virus. Nature of the assay: Antiviral activity against oseltamivir resistant Yamagata lineage of Influenza B virus (B/Massachusetts/2/2012) BX-51B infected in MDCK cells assessed as inhibition of virus-induced cytopathic effect measured after 45 hrs by CellTiter-Glo luminescence assay. Type of assay: functional, organism-based. Conditions: B/Massachusetts/02/2012 BX-51B. In a few lines:
as §1

Broadly, the IC50 is the concentration needed to halve the response being measured. In the case of `CCOC(=O)C1=C[C@@H](OC(CC)CC)[C@H](NC(C)=O)[C@@H](N)C1` [OSELTAMIVIR PHOSPHATE], the IC50 in assay [1] and in assay [2] was more than 100 µM each time.
Consider `CC1(C)CC[C@]2(C(=O)N[C@@H](CCCNC(=N)N)C(=O)O)CC[C@]3(C)C(=CC[C@@H]4[C@@]5(C)CC[C@H](O)C(C)(C)[C@@H]5CC[C@]43C)[C@@H]2C1`, for which the IC50 in assay [1] was 61.6 µM; in assay [2], 45.8 µM.
